# Source: ChEMBL document CHEMBL1914334, “Discovery and characterization of potent and selective 4-oxo-4-(5-(5-phenyl-1,2,4-oxadiazol-3-yl)indolin-1-yl)butanoic acids as S1P₁ agonists” (Bioorg Med Chem Lett, 2011)
# Activity calls are given as the source filed them. No cut-off for these calls is given here.
# Legend:
# [1] = Tmax in Sprague-Dawley rat at 1 mg/kg, iv and 1.5 mg/kg, po; type: ADME, organism-based; conditions: in vivo
# [2] = Volume of distribution at steady state in Sprague-Dawley rat at 1 mg/kg, iv and 1.5 mg/kg, po; type: ADME, organism-based; conditions: in vivo, read-out: Vdss
# Cytochrome P450 2D6 = Cytochrome P450 2D6 (Homo sapiens, UniProt P10635); assay: Inhibition of CYP2D6; type: ADME
# Salmonella typhimurium [3] = assay: Mutagenic activity in Salmonella Typhimurium TA100 by Ames test in absence of S9 fraction; type: toxicity, organism-based; conditions: salmonella enterica subsp. enterica serovar typhimurium
# Salmonella typhimurium [4] = assay: Mutagenic activity in Salmonella Typhimurium TA1535 by Ames test in absence of S9 fraction; type: toxicity, organism-based; conditions: salmonella enterica subsp. enterica serovar typhimurium
# [5] = target: Sphingosine 1-phosphate receptor 1 (Rattus norvegicus, UniProt P48303); assay: Agonist activity at rat S1P1 receptor expressed in HEK293 cells assessed as inhibition of forskolin-stimulated cAMP production after 1 hr by HTRF assay; type: functional, cell-based
# Salmonella typhimurium [6] = assay: Mutagenic activity in Salmonella Typhimurium TA97a by Ames test in absence of S9 fraction; type: toxicity, organism-based; conditions: salmonella enterica subsp. enterica serovar typhimurium
# [7] = Agonist activity at dog S1P1 receptor expressed in HEK293 cells assessed as inhibition of forskolin-stimulated cAMP production after 1 hr by HTRF assay; type: functional, cell-based; conditions: HEK293, 1 h
# Salmonella typhimurium [8] = assay: Mutagenic activity in Salmonella Typhimurium TA97a by Ames test in presence of S9 fraction; type: toxicity, organism-based; conditions: salmonella enterica subsp. enterica serovar typhimurium
# [9] = target: Sphingosine 1-phosphate receptor 3 (Homo sapiens, UniProt Q99500); assay: Agonist activity at recombinant human S1P3 receptor expressed in HEK293 cells after 2 hrs by beta-arrestin assay; type: functional, cell-based
# [10] = AUC (0 to last) in Sprague-Dawley rat at 1 mg/kg, iv and 1.5 mg/kg, po; type: ADME, organism-based; conditions: plasma
# [11] = Cmax in Sprague-Dawley rat at 1 mg/kg, iv and 1.5 mg/kg, po; type: ADME, organism-based; conditions: in vivo
# [12] = Half life in Sprague-Dawley rat at 1 mg/kg, iv and 1.5 mg/kg, po; type: ADME, organism-based; conditions: in vivo
# Salmonella typhimurium [13] = assay: Mutagenic activity in Salmonella Typhimurium TA98 by Ames test in presence of S9 fraction; type: toxicity, organism-based; conditions: salmonella enterica subsp. enterica serovar typhimurium
# hERG (KCNH2) = hERG (KCNH2) (Homo sapiens, UniProt Q12809); assay: Inhibition of human ERG at 3 uM by patch clamp assay
# [14] = target: T1, Sphingosine 1-phosphate receptor 1 (Homo sapiens, UniProt P21453); assay: Agonist activity at human S1P1 receptor expressed in HEK293 cells assessed as inhibition of forskolin-stimulated cAMP production after 1 hr by HTRF assay; type: functional, cell-based
# Method in brief: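 Human S1P₁ cAMP HTRF read-out; each EC₅₀ is the mean of three or more replicates.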
# [15] = Metabolic stability in rat liver microsomes assessed as half life; type: ADME, Microsome
# [16] = target: Sphingosine 1-phosphate receptor 5 (Homo sapiens, UniProt Q9H228); assay: Agonist activity at recombinant human S1P5 receptor expressed in HEK293 cells after 2 hrs by beta-arrestin assay; type: functional, cell-based
# [17] = target: T2, Sphingosine 1-phosphate receptor 4 (Homo sapiens, UniProt O95977); assay: Agonist activity at recombinant human S1P4 receptor expressed in HEK293 cells after 2 hrs by beta-arrestin assay; type: functional, cell-based
# T2 sequence (O95977 whole entry): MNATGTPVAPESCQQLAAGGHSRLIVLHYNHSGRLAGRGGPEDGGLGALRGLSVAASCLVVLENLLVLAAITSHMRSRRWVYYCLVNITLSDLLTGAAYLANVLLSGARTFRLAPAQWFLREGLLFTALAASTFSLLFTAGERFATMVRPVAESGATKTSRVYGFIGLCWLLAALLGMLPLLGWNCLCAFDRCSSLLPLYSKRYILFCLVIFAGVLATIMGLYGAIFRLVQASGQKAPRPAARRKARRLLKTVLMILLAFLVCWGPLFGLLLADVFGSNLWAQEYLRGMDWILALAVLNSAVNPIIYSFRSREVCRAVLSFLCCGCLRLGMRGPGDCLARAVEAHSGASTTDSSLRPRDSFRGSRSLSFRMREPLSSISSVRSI
# [18] = Metabolic stability in human liver microsomes assessed as half life; type: ADME, Microsome
# Cytochrome P450 3A4 = Cytochrome P450 3A4 (Homo sapiens, UniProt P08684); assay: Inhibition of CYP3A4; type: ADME
# [19] = Clearance in Sprague-Dawley rat at 1 mg/kg, iv and 1.5 mg/kg, po; type: ADME, organism-based; conditions: in vivo
# Salmonella typhimurium [20] = assay: Mutagenic activity in Salmonella Typhimurium TA100 by Ames test in presence of S9 fraction; type: toxicity, organism-based; conditions: salmonella enterica subsp. enterica serovar typhimurium
# [21] = Oral bioavailability in Sprague-Dawley rat at 1.5 mg/kg; type: ADME, organism-based; conditions: in vivo
# [22] = Agonist activity at monkey S1P1 receptor expressed in HEK293 cells assessed as inhibition of forskolin-stimulated cAMP production after 1 hr by HTRF assay; type: functional, cell-based; conditions: Macaca mulatta, HEK293, 1 h
# Cytochrome P450 2C9 = Cytochrome P450 2C9 (Homo sapiens, UniProt P11712); assay: Inhibition of CYP2C9; type: ADME
# [23] = target: Sphingosine 1-phosphate receptor 1 (Mus musculus, UniProt O08530); assay: Agonist activity at mouse S1P1 receptor expressed in HEK293 cells assessed as inhibition of forskolin-stimulated cAMP production after 1 hr by HTRF assay; type: functional, cell-based
# Salmonella typhimurium [24] = assay: Mutagenic activity in Salmonella Typhimurium TA1535 by Ames test in presence of S9 fraction; type: toxicity, organism-based; conditions: salmonella enterica subsp. enterica serovar typhimurium
# Mus musculus [25] = assay: Immunomodulatory activity BALB/C mouse assessed as induction of lymphopenia at 1 mg/kg, po after 5 hrs; type: functional, organism-based; parameters: dose 1 mg/kg
# Method in brief: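 Male BALB/c mice were given a single oral dose of 1.0 mg/kg or vehicle (0.5% methylcellulose). Blood lymphocytes were counted at one time point, 5 h post-dose, with n = 6 per dose group (mean ± SD). Lowering was judged relative to the vehicle group.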
# Cytochrome P450 2C19 = Cytochrome P450 2C19 (Homo sapiens, UniProt P33261); assay: Inhibition of CYP2C19; type: ADME
# [26] = Protein binding in human; type: ADME, organism-based; conditions: in vivo, read-out: PB (converted)
# [27] = target: T1, Sphingosine 1-phosphate receptor 1; assay: Agonist activity at recombinant human S1P1 receptor expressed in HEK293 cells after 2 hrs by beta-arrestin assay; type: functional, cell-based
# [28] = target: Voltage-gated inwardly rectifying potassium channel KCNH2 (Homo sapiens, UniProt Q12809); assay: Displacement of [3H]astemizole from human ERG
# Cytochrome P450 1A2 = target: T3, Cytochrome P450 1A2 (Homo sapiens, UniProt P05177); assay: Inhibition of CYP1A2; type: ADME
# T3 sequence (P05177 whole entry): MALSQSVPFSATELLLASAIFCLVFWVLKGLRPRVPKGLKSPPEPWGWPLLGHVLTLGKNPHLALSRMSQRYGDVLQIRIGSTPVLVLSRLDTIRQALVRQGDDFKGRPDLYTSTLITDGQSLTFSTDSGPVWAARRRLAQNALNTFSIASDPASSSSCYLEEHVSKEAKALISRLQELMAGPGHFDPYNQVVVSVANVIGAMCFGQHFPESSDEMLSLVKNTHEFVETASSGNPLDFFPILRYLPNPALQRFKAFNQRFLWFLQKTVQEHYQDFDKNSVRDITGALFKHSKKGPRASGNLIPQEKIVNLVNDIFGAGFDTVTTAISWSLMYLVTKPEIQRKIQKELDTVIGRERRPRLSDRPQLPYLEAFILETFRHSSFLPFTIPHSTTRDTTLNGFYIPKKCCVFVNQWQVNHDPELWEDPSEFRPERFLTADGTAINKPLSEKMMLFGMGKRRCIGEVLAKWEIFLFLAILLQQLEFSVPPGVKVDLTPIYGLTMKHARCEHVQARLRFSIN
# [29] = target: Sphingosine 1-phosphate receptor 2 (Homo sapiens, UniProt O95136); assay: Agonist activity at recombinant human S1P2 receptor expressed in HEK293 cells after 2 hrs by beta-arrestin assay; type: functional, cell-based
# Salmonella typhimurium [30] = assay: Mutagenic activity in Salmonella Typhimurium TA98 by Ames test in absence of S9 fraction; type: toxicity, organism-based; conditions: salmonella enterica subsp. enterica serovar typhimurium
# Mus musculus [31] = assay: Immunomodulatory activity in po dosed BALB/C mouse assessed as induction of lymphopenia after 16 hrs; type: functional, organism-based
# Method in brief: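 Male BALB/c mice were dosed orally at 1, 3 or 10 mg/kg, or with vehicle (0.5% methylcellulose in water). Blood was sampled up to 24 h post-dose for lymphocyte counts and plasma drug levels (mean ± SD). An indirect PK/PD model was fitted to give the blood concentration suppressing lymphocytes by 50%.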
# [32] = AUC (0 to last) in Sprague-Dawley rat at 2 mg/kg, iv and 3 mg/kg, po; type: ADME, organism-based; conditions: plasma
# [33] = Cmax in Sprague-Dawley rat at 2 mg/kg, iv and 3 mg/kg, po; type: ADME, organism-based; conditions: in vivo
# [34] = Clearance in Sprague-Dawley rat at 2 mg/kg, iv and 3 mg/kg, po; type: ADME, organism-based; conditions: in vivo
# [35] = Oral bioavailability in Sprague-Dawley rat at 3 mg/kg; type: ADME, organism-based; conditions: in vivo
# [36] = Tmax in Sprague-Dawley rat at 2 mg/kg, iv and 3 mg/kg, po; type: ADME, organism-based; conditions: in vivo
# Mus musculus [37] = assay: Immunomodulatory activity BALB/C mouse assessed as induction of lymphopenia at 0.3 to 3 mg/kg, po after 24 hrs; type: functional, organism-based; conditions: 1 to 10 mg/kg, in the assay text read “1 to 10 mg/kg” for “0.3 to 3 mg/kg”
# [38] = Volume of distribution at steady state in Sprague-Dawley rat at 2 mg/kg, iv and 3 mg/kg, po; type: ADME, organism-based; conditions: in vivo, read-out: Vdss
# [39] = Half life in Sprague-Dawley rat at 2 mg/kg, iv and 3 mg/kg, po; type: ADME, organism-based; conditions: in vivo
# [40] = Terminal half life in mouse; type: ADME, organism-based; conditions: in vivo, read-out: beta t1/2 (converted)
# [41] = Protein binding in rat; type: ADME, organism-based; conditions: in vivo, read-out: PB (converted)
# T1 sequence (P21453 whole entry): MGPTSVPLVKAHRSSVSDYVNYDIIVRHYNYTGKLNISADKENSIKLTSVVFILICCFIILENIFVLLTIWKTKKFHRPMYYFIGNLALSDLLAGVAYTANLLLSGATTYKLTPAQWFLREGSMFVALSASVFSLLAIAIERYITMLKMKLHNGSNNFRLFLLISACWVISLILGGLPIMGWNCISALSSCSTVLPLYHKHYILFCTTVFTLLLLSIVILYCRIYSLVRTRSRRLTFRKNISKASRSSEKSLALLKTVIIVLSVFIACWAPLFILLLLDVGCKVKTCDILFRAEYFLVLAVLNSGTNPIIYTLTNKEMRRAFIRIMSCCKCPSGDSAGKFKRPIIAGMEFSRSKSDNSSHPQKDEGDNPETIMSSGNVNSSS
# Cytochrome P450 3A4, sequence (P08684 whole entry): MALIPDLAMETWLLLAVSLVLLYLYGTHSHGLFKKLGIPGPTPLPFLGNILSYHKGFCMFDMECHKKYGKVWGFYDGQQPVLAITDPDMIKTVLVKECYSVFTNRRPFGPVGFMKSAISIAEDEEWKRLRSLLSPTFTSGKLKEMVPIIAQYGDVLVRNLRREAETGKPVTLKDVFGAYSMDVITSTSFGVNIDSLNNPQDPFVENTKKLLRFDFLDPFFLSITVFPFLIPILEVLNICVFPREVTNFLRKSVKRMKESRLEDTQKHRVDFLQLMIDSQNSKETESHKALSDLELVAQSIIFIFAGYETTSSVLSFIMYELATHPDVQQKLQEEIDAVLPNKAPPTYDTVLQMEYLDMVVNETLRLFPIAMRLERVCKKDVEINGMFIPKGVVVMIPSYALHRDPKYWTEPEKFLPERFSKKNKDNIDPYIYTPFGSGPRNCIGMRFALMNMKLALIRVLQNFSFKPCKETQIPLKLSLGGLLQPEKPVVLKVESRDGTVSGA
# Cytochrome P450 2C19, sequence (P33261 whole entry): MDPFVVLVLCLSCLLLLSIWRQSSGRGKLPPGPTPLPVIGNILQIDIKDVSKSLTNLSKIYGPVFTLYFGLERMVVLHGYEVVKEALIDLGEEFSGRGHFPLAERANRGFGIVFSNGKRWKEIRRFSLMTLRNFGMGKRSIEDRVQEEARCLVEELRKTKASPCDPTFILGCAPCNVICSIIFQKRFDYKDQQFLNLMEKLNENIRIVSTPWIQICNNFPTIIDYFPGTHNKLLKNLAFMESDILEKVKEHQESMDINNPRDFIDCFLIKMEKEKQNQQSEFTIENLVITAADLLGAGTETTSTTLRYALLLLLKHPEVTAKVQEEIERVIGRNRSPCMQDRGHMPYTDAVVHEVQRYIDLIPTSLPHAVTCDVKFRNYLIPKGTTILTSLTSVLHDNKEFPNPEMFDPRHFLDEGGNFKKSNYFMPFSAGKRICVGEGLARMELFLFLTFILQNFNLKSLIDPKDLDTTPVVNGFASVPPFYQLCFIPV
# Sphingosine 1-phosphate receptor 5, sequence (Q9H228 whole entry): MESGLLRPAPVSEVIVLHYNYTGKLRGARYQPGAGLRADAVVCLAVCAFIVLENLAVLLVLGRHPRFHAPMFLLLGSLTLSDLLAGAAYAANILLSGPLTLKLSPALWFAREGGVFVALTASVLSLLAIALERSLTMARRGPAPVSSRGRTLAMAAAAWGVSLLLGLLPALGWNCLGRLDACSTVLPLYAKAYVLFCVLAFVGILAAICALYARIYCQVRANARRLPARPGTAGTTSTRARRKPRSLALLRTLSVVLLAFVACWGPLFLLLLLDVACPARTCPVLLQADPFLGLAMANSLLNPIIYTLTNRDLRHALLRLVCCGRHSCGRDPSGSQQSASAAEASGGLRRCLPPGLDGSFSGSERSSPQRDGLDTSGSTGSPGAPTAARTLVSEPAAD
# Cytochrome P450 2C9, sequence (P11712 whole entry): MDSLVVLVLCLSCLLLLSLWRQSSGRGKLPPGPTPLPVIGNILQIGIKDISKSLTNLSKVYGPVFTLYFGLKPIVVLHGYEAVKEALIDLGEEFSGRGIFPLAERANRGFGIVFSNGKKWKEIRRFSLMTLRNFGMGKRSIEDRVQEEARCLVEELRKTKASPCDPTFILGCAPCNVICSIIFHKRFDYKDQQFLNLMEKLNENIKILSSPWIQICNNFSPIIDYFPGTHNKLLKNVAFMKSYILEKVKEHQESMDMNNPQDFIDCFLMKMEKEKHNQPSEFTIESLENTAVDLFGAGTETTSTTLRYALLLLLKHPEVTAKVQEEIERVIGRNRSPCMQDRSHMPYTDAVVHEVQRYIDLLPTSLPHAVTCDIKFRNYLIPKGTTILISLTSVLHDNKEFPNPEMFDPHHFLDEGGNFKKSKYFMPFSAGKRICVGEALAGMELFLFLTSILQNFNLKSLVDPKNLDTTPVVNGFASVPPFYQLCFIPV
# Sphingosine 1-phosphate receptor 3, sequence (Q99500 whole entry): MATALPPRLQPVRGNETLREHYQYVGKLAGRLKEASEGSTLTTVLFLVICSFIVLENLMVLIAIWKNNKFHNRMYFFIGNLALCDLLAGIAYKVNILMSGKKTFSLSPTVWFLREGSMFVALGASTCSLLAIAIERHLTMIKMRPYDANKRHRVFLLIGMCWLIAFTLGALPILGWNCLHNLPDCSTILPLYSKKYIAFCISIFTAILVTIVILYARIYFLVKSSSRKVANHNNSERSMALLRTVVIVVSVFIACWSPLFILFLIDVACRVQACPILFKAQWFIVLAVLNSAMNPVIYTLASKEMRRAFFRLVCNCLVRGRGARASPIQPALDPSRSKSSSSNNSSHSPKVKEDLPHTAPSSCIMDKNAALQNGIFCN
# Sphingosine 1-phosphate receptor 1 (Mus musculus, UniProt O08530), sequence (O08530 whole entry): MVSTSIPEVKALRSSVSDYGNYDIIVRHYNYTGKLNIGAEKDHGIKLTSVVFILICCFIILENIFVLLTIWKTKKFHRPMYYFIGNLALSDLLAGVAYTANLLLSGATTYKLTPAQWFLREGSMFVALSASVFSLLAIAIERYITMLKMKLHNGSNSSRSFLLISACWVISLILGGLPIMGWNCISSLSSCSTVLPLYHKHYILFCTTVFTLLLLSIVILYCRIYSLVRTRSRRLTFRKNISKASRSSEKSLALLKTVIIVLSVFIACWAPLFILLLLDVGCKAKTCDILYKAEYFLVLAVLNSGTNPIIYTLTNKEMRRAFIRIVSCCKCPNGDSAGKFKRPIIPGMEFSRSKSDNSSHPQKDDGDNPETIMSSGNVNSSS
# hERG (KCNH2), sequence (Q12809 whole entry): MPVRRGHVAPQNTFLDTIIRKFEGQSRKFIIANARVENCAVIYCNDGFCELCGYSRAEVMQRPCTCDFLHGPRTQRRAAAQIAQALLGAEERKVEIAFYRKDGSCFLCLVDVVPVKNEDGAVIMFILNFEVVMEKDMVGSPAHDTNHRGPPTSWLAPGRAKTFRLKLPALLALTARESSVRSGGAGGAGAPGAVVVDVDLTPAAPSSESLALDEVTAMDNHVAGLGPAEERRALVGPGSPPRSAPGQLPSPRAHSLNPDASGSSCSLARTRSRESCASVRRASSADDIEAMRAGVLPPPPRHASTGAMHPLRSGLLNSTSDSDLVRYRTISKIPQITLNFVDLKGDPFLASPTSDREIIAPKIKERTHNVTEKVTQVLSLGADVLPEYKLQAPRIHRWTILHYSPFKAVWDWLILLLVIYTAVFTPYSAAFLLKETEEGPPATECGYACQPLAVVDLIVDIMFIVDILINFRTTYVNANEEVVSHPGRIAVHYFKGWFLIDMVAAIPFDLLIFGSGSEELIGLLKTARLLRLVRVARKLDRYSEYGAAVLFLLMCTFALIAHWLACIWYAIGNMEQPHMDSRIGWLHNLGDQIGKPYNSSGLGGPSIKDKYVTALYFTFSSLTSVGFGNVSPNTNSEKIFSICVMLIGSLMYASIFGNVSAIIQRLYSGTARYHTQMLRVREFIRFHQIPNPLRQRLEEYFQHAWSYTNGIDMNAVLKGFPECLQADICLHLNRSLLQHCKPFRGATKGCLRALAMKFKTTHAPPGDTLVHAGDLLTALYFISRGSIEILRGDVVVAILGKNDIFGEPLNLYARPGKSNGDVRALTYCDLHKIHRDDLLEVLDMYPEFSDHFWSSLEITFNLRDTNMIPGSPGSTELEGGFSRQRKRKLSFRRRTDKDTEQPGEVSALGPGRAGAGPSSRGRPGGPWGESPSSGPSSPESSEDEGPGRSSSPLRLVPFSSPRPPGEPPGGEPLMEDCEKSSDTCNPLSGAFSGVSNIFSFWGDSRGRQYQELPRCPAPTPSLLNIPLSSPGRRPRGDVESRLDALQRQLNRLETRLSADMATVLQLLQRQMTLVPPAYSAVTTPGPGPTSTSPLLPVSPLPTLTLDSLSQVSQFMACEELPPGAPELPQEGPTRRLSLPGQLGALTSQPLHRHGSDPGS
# Cytochrome P450 2D6, sequence (P10635 whole entry): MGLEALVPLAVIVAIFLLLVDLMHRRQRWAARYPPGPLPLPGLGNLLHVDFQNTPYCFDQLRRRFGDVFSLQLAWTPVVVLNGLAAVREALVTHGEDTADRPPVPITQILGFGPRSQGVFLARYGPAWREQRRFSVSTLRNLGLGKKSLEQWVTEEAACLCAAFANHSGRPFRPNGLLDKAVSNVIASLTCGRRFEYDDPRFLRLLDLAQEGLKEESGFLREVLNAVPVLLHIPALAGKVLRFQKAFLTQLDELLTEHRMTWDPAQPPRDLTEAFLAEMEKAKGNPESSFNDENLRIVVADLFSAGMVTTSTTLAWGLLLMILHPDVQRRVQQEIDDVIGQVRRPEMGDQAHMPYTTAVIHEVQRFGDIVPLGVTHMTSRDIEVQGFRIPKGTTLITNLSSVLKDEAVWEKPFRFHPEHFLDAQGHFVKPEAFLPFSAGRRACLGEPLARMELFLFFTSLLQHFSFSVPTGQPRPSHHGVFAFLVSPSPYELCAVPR
SMILES,IC50 (Cytochrome P450 2D6) [nM],Activity (Salmonella typhimurium [3]),Activity (Salmonella typhimurium [4]),EC50 [5] [nM],Activity (Salmonella typhimurium [6]),EC50 [7] [nM],Activity (Salmonella typhimurium [8]),EC50 [9] [nM],Activity (Salmonella typhimurium [13]),inhibition at 3 µM (hERG (KCNH2)) [%],EC50 [14] [nM],half-life [15] [h],EC50 [16] [nM],EC50 [17] [nM],half-life [18] [h],IC50 (Cytochrome P450 3A4) [nM],Activity (Salmonella typhimurium [20]),EC50 [22] [nM],IC50 (Cytochrome P450 2C9) [nM],EC50 [23] [nM],also measured
O=C(O)CCC(=O)N1CCc2cc(-c3noc(-c4cc(C(F)(F)F)cc(C(F)(F)F)c4)n3)ccc21,> 50000,Non-toxic,Non-toxic,1.3,Non-toxic,1.3,Non-toxic,3100,Non-toxic,< 10,4.6,> 1,88,160,> 1,> 50000,Non-toxic,1.1,34800,1.4,Tmax [1]: 3 h; Vd [2]: 0.564 L/kg; AUC(0-t) [10]: 16000 ng·h/mL; Cmax [11]: 1740 ng/mL; half-life [12]: 8.5 h; clearance [19]: 0.633 mL/min/kg; bioavailability [21]: 50.2%; Activity (Salmonella typhimurium [24]): Non-toxic; Activity (Mus musculus [25]): Active; IC50 (Cytochrome P450 2C19): > 50000 nM; fraction unbound [26]: 0.006; EC50 [27]: 39 nM; IC50 [28]: > 100000 nM; IC50 (Cytochrome P450 1A2): > 50000 nM; EC50 [29]: > 100000 nM; Activity (Salmonella typhimurium [30]): Non-toxic
N#Cc1cc(OC(F)(F)F)cc(-c2nc(-c3ccc4c(c3)CCN4C(=O)CCC(=O)O)no2)c1,> 50000,Non-toxic,Non-toxic,1,Non-toxic,0.7,Non-toxic,> 100000,Non-toxic,13,1.2,> 1,109,1330,> 1,> 50000,Non-toxic,0.8,> 50000,1.1,IC50 (Mus musculus [31]): 0.431 µg/mL; AUC(0-t) [32]: 20200 ng·h/mL; Cmax [33]: 3820 ng/mL; clearance [34]: 0.75 mL/min/kg; bioavailability [35]: 32.8%; Tmax [36]: 2 h; Activity (Mus musculus [37]): inactive; Vd [38]: 0.275 L/kg; half-life [39]: 2.9 h; half-life [40]: 3 h; Activity (Salmonella typhimurium [24]): Non-toxic; IC50 (Cytochrome P450 2C19): > 50000 nM; fraction unbound [41]: 0.007; fraction unbound [26]: 0.003; EC50 [27]: 31 nM; IC50 [28]: > 100000 nM; IC50 (Cytochrome P450 1A2): > 50000 nM; EC50 [29]: > 100000 nM; Activity (Salmonella typhimurium [30]): Non-toxic
